Experimental data as given in PMC8244166 (Neuron, 2020).
Several values for one entry are separate records, joined by “and”; a condition that tells them apart may be missing. Identical values can stand only once.

Assays:
[1] = system: Glu864Trp channel; test: Single channel recordings, point mutant; format: cell-based, human; settings: +80 mV
[2] = system: TRPA1 channel; test: Inside-out single channel / macropatch recordings; format: cell-based, human; settings: for y (single channel conductance) / Px/PNa (ion selectivity against Na+): 1 μM GNE551, 10 μM AITC; for Erev (reversal potential) / opening frequency / single channel open probability (Po): 1 μM GNE551 (n = 5); for Erev (reversal potential): 10 μM AITC (n = 4); for channel desensitization: nominally Ca2+-free solutions, AITC 10 μM, GNE551 1 μM; for opening frequency / single channel open probability (Po) / open state dwell time: inside-out; for opening frequency / single channel open probability (Po): +80 mV, 100 nM WaTx (n = 8); for open state dwell time: agonist-activated channels
[3] = system: TRPA1 Glu864Trp mutant; test: Ca2+ assay, point mutant; format: cell-based, human; settings: high background Ca2+ signals
Outline: (§1)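 HEK293-F cells are transiently transfected with the TRPA1 construct one day before imaging. Cells are loaded with a calcium-sensitive dye for 1 h at 37 °C. Compound is added and fluorescence (Ca2+ RFU) is recorded on a kinetic fluorescence imager. EC50 comes from nonlinear regression constrained to EC50 > 0, Bottom = 0 and Hill slope between 1 and 3.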

[4] = Glutathione reactivity assay; format: physicochemical; settings: 10 μM compound, 1 mM glutathione, pH7.4, 37°C, 30 minutes
Outline: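 The test compound (10 μM) is incubated with or without 1 mM glutathione in 50 mM potassium phosphate, pH7.4, at 37°C for 30 minutes, and the reaction is stopped on ice. Samples run by UHPLC-MS on a C18 column at 40 °C and 0.4 mL/min, with a 0.1% formic acid water/acetonitrile gradient of 5–50% B over 15 minutes, then a 95% B wash.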

[5] = system: rat hind paw nocifensive behavior; test: Nocifensive behavior after intraplantar agonist injection; format: in vivo; settings: for cumulative nocifensive time: n = 7
Outline: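 Male Sprague-Dawley rats aged 8 weeks or older are used; KO versus WT littermates from heterozygote crosses include both sexes. Under light restraint, a unilateral intraplantar injection of 25 μL is given with a 30-gauge needle: reference electrophile 0.1% or test agonist 10 mM. Rats are video-recorded 15 min (reference) or 30 min (test agonist) during the light phase. Licking, flicking and guarding time is scored blind offline, and groups are compared by two-tailed t-test.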

[6] = system: Gln940Val TRPA1; test: Whole-cell patch clamp, point mutant; format: cell-based, human; settings: GNE551 1.5 μM, AITC positive control, n = 4
Outline: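 HEK293-F cells are recorded whole-cell one day after transient transfection. From a 0 mV holding potential, the protocol is 10 msec at −80 mV, a 200 msec ramp to +80 mV, then 10 msec at +80 mV, applied once per second. Nominally Ca2+-free solutions are used: bath NaCl/HEPES with 0.1 mM EGTA, pH 7.4; pipette CsF with 10 mM EGTA, pH 7.2. Compounds are delivered by fast solution exchange.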

[7] = biological target: T1, hTRPA1 (Homo sapiens, UniProt O75762); test: Whole-cell voltage-clamp recordings of TRPA1-expressing HEK293-F cells; format: cell-based; settings: for current of second application compared to the first: whole-cell, n = 3
T1 sequence (O75762 whole entry): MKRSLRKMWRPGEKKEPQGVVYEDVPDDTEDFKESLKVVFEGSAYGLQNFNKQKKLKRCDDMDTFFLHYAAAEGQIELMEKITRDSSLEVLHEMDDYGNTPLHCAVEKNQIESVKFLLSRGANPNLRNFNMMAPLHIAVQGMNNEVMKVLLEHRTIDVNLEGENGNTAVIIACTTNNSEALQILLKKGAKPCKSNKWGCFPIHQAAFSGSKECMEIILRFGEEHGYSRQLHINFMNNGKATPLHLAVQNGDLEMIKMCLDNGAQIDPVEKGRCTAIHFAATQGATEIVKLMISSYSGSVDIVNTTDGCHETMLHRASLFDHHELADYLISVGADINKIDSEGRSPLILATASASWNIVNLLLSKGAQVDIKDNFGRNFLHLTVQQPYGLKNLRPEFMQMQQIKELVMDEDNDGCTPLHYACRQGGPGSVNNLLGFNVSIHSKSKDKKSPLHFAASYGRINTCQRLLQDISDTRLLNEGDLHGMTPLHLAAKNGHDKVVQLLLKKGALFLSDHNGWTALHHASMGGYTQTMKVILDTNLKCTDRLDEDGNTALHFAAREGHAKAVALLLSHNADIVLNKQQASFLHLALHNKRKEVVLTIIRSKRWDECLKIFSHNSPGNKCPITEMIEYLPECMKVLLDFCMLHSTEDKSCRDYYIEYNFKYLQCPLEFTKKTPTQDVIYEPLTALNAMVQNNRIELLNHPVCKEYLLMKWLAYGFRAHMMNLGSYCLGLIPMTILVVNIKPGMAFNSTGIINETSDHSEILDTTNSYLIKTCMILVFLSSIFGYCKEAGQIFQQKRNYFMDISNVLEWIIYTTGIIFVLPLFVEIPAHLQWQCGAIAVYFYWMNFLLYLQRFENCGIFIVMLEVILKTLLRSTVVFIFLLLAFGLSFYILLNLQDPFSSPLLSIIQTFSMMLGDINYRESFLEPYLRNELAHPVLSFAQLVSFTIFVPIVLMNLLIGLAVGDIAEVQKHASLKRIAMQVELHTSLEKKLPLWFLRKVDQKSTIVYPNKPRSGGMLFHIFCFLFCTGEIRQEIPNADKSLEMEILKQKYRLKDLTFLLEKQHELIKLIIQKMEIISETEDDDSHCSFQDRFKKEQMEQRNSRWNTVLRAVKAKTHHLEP

[8] = system: AITC-evoked nocifensive behavior; test: Inhibition of AITC-evoked nocifensive behavior, PK/PD; format: in vivo, rat; settings: 30 mg/kg dosing
[9] = system: GNE551-evoked nocifensive behavior; test: Inhibition of GNE551-evoked nocifensive behavior, PK/PD; format: in vivo, rat
[10] = Rat pharmacokinetics after oral gavage; format: in vivo
[11] = system: TRPA1 Phe909Ala; test: Ca2+ assay, point mutant; format: cell-based, human
Outline: as §1

[12] = system: Cav1.2; test: Cav1.2 assay; format: cell-based; settings: up to 30 μM
[13] = system: TRPA1 from dog; test: Ca2+ assay, species TRPA1; format: cell-based
Outline: as §1

[14] = system: TRPA1 Tyr840 to Phe; test: Ca2+ assay, point mutant; format: cell-based, human; settings: versus wild type
Outline: as §1

[15] = system: TRPA1 from rat; test: Ca2+ assay, species TRPA1; format: cell-based
Outline: as §1

[16] = system: human TRPM8; test: Ion channel selectivity test; format: cell-based; settings: 20 μM
[17] = system: NK1 receptor; test: NK1 receptor agonist / antagonist assay; format: cell-based; settings: up to 30 μM
[18] = system: TRPA1 Tyr840 to Trp, His, Leu, or Ala; test: Ca2+ assay, point mutants; format: cell-based, human
Outline: as §1

[19] = biological target: T1, hTRPA1; test: Ca2+ influx assay, HEK293-F cells expressing human TRPA1; format: cell-based
[20] = system: rat dorsal root ganglion neurons; test: Ca2+ influx in dorsal root ganglion neurons; format: cell-based; settings: WT versus TRPA1 KO rats
[21] = system: TRPA1 from guinea pig; test: Ca2+ assay, species TRPA1; format: cell-based
Outline: as §1

[22] = system: Gln940Val mutant human channel; test: Ca2+ assay, point mutant; format: cell-based
Outline: as §1

[23] = system: Cav1.2 (L-dihydropyridine site); test: CEREP panel binding inhibition
[24] = system: human potassium channel hERG1; test: Ion channel selectivity test; format: cell-based; settings: 10 μM
[25] = system: TRPA1 Gln940 to Asn, Val or Ala; test: Ca2+ assay, point mutants; format: cell-based, human
Outline: as §1

[26] = system: chicken TRPA1; test: Ca2+ assay, species TRPA1; format: cell-based; settings: concentration as high as 50 μM
Outline: as §1

[27] = system: chimera containing S1-S6 domains of chicken TRPA1; test: Ca2+ assay, human-chicken chimera; format: cell-based
Outline: as §1

[28] = system: TRPA1 Ser887 to Trp or Met; test: Ca2+ assay, point mutants; format: cell-based, human
Outline: as §1

[29] = system: NK1 receptor; test: CEREP panel binding inhibition; settings: 10 μM
[30] = system: human TRPC6; test: Ion channel selectivity test; format: cell-based; settings: 20 μM
[31] = system: human TRPV1; test: Ion channel selectivity test; format: cell-based; settings: 20 μM
[32] = system: TRPA1 Ser873Val/Thr874Leu; test: Ca2+ assay, point mutant; format: cell-based, human
Outline: as §1

[33] = system: TRPA1 from rhesus monkey; test: Ca2+ assay, species TRPA1; format: cell-based
Outline: as §1

[34] = biological target: T1, hTRPA1
[35] = biological target: the molecule itself; test: cryo-EM structure

With `CCC(=N\O)/C(C)=C/c1ccc(F)cc1` [A-967079, reference compound] the “block of high basal activity” value ([1]; A-967079 1 μM) was “blocked”.

In the case of `C=CCN=C=S` [AITC, allyl isothiocyanate, reference compound], the “y (single channel conductance)” value ([2]; cation Ca2+) is reported as 30.9 ± 6.2 pS, the “Erev (reversal potential)” value ([2]; cation Mg2+) is reported as −19.1 ± 1.5 mV and the “y (single channel conductance)” value ([2]; cation Mg2+) is reported as 30.1 ± 6.8 pS. For the same molecule, the “y (single channel conductance)” value ([2]; cation Na+) was 134.9 ± 11.6 pS, the channel desensitization [2] was “desensitized within seconds” and the “response of mutant to agonist stimulation” value [3] was “almost lost responses”. The glutathione adduct formation [4] was “formed a glutathione adduct”, the nocifensive response ([5]; after 10 min, AITC 0.1%, 25 μl) was “completely disappeared” and the cumulative nocifensive time ([5]; first 5 min period, AITC 0.1%, 25 μl, WT rats) was 102 ± 19 s. For the same molecule, the nocifensive behavior ([5]; intraplantar AITC 0.1%, 25 μl, WT and TRPA1 KO rats) was “elicited nocifensive behavior in wild type (WT) but not in knock out (KO) rats”, the cumulative nocifensive time ([5]; second 5 min period, AITC 0.1%, 25 μl, WT rats) was 57.7 ± 11.1 s and the “activation of mutant channel” value [6] was “robust response”. For the same molecule, the “current of second application compared to the first” value (“current … compared to the first” below) ([7]; −80 mV) was 19.4 ± 4.3%.

In the case of `Cn1cnc2ncn(Cc3nc(CCc4ccc(Cl)cc4)no3)c(=O)c21` [AMG0902], the “block of AITC-induced response” value [8] is reported as 86%, the “block of GNE551-induced response” value ([9]; 30 mg/kg) is reported as 38% and the “latency to GNE551-induced nocifensive behavior” value ([9]; increasing oral doses of antagonist) is reported as “lengthened the latency”. The “Tmax (time point of maximal plasma concentration)” value [10] was 1 h.

In the case of `COc1ccc(OC)c(NC(=O)c2nnn(Cc3ccc(Br)cc3F)c2N)c1` [GNE551, 5-amino-1-(4-bromo-2-fluorobenzyl)-N-(2,5-dimethoxyphenyl)-1H-1,2,3-triazole-4-carboxamide], the “effect of mutation on GNE551 activation” value [11] is reported as “not affected”, the “inhibition of Cav1.2” value [12] is reported as “did not translate to” and the channel activation [13] is reported as “activated”. The “Erev (reversal potential)” value ([2]; cation Ca2+) was −25.6 ± 1.1 mV, the “Px/PNa (ion selectivity against Na+)” value ([2]; cation Ca2+) was 15.7 ± 1.1 and the “y (single channel conductance)” value ([2]; cation Ca2+) was 21.6 ± 2.8 pS. For the same molecule, the “Erev (reversal potential)” value ([2]; cation Mg2+) was −13.2± 2.7 mV, the “Px/PNa (ion selectivity against Na+)” value ([2]; cation Mg2+) was 7.2 ± 1.3 and the “y (single channel conductance)” value ([2]; cation Na+) was 101.4 ± 6.8 pS. For the same molecule, the opening frequency [2] was 4.6 ± 0.6 Hz, the “single channel open probability (Po)” value [2] was 0.41 ± 0.07 and 0.41 and the “open state dwell time” value [2] was 20.9 milliseconds. For the same molecule, the channel desensitization [2] was “did not result in desensitization”, the “reduction of potency by mutation” value [14] was “six-fold” and the channel activation [15] was “activated”. For the same molecule, the “activation or block of channel” value [16] was “did not activate or block”, the “agonistic or antagonistic effect on NK1 receptor” value [17] was “did not translate to significant agonistic or antagonistic effect” and the “effect of mutation on sensitivity to GNE551” value [18] was “completely abolished”. The EC50 [19] was 254 nM, the “efficacy compared to AITC” value ([19]; Ca2+ influx, human TRPA1) was “equally efficacious” and the “open probability (Po)” value ([1]; GNE551 1 μM, n = 4, basal Po 0.56 ± 0.05) was 0.80 ± 0.08. For the same molecule, the “specificity of activation in DRG neurons” value [20] was “solely activated TRPA1 channels”, the channel activation [21] was “activated” and the “response of mutant to agonist stimulation” value [3] was “almost lost responses”. The “effect of mutation on GNE551 activation” value [22] was “nearly abolished”, the inhibition at 10 µM [23] was > 75% and the inhibition of channel [24] was “did not inhibit”. For the same molecule, the glutathione adduct formation [4] was “did not form an adduct”, the “effect of mutation on sensitivity to GNE551” value [25] was “completely abolished” and the “latency to nocifensive response” value ([5]; GNE551 10 mM, 25 μl, WT rats) was “reduced”. The “residual response in TRPA1 KO rats” value ([5]; GNE551 10 mM, possibly vehicle effect) was 13%, the nocifensive behaviors ([5]; first 5 min after injection of GNE551) was “virtually no paw flicking, licking, or guarding” and the nocifensive response ([5]; intraplantar GNE551 1, 3, and 10 mM, 25 μl, WT rats) was “dose-dependent manner”. The “time to plateau of nocifensive behaviors after injection” value ([5]; intraplantar GNE551, 30-min observation) was 15 to 20 min, the channel activation [26] was “no effect” and the “activation of mutant channel” value [6] was “failed to activate”. For the same molecule, the response of chimera [27] was “lost response”, the “effect of mutation on activation” value [28] was “loss of activation” and the EC50 [7] was 141 nM. For the same molecule, the “current … compared to the first” value ([7]; +80 mV) was 93.5 ± 0.5%, the “current … compared to the first” value ([7]; −80 mV) was 89.0 ± 6.3% and the binding inhibition [29] was > 75%. For the same molecule, the “activation or block of channel” value [30] was “did not activate or block”, the “activation or block of channel” value [31] was “did not activate or block” and the “effect of mutation on GNE551 activation” value [32] was “not affected”. For the same molecule, the channel activation [33] was “activated”.

With “WaTx: cell-penetrating peptide toxin that activates TRPA1 (ASPQQAKYCYEQCNVNKVPFDQCYQMCSPLERS) [reference compound]” the opening frequency [2] was 1.7 ± 0.5 Hz, the “single channel open probability (Po)” value [2] was 0.045 ± 0.012 and the “open state dwell time” value [2] was 2.2 milliseconds.

Molecule “cell-penetrating peptide toxin WaTx (from UniProt C0HLG4 36-68)” has an open state dwell time of WaTx-activated channels, inside-out patches [34] of 2.2 milliseconds.

B1: human TRPA1 [Ser448-Thr1078], truncated and non-functional construct for structural studies (domain or fragment)
chain: GSGGSGGSGGSGGSPLHFAASYGRINTCQRLLQDISDTRLLNEGDLHGMTPLHLAAKNGHDKVVQLLLKKGALFLSDHNGWTALHHASMGGYTQTMKVILDTNLKCTDRLDEDGNTALHFAAREGHAKAVALLLSHNADIVLNKQQASFLHLALHNKRKEVVLTIIRSKRWDECLKIFSHNSPGNKCPITEMIEYLPECMKVLLDFCMLHSTEDKSCRDYYIEYNFKYLQCPLEFTKKTPTQDVIYEPLTALNAMVQNNRIELLNHPVCKEYLLMKWLAYGFRAHMMNLGSYCLGLIPMTILVVNIKPGMAFNSTGIINETSDHSEILDTTNSYLIKTCMILVFLSSIFGYCKEAGQIFQQKRNYFMDISNVLEWIIYTTGIIFVLPLFVEIPAHLQWQCGAIAVYFYWMNFLLYLQRFENCGIFIVMLEVILKTLLRSTVVFIFLLLAFGLSFYILLNLQDPFSSPLLSIIQTFSMMLGDINYRESFLEPYLRNELAHPVLSFAQLVSFTIFVPIVLMNLLIGLAVGDIADVQKHASLKRIAMQVELHTSLEKKLPLWFLRKVDQKSTIVYPNKPRSGGMLFHIFCFLFCTGEIRQEIPNADKSLEMEILKQKYRLKDLTFLLEKQHELIKLIIQKMEIISET
B1: binds [35].
